Assay results published in ChEMBL document CHEMBL5303300, “EUbOPEN Chemogenomics Library - Multiplex” (2023).
“And” between values parts separate entries of the source, which are not always exact repeats. Equal entries are not always repeated.

Legend:
U2OS = experiment: Multiplex assay against U2OS; type: toxicity, cell-based; conditions: human, number of replicates 2
Procedure, shortened: (§1)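 Hoechst33342, BioTracker Green Microtubule Cytoskeleton Dye, MitoTracker Red and Annexin V Alexa Fluor 680 were added to live cells at seeding, and imaging on a CQ1 microscope at 37°C and 5% CO2 followed compound addition. Gating by CellPathfinder machine learning separated cells into Hoechst high-intensity objects or normal cells, then normal cells into healthy, pyknosed or fragmented nuclei, then pyknosed cells into mitotic or apoptotic. Per cents of healthy-nucleus cells are reported for the tubulin, mitochondrial-mass and membrane-permeability phenotypes.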

Fibroblast = experiment: Multiplex assay against human fibroblast; type: toxicity, cell-based; conditions: number of replicates 2; procedure, shortened: as §1
[1] = 24 h, 10 µM, compound concentration 10 uM
[2] = 48 h, 1 µM, compound concentration 1 uM
[3] = 48 h, 10 µM, compound concentration 10 uM
[4] = 12 h, 1 µM, compound concentration 1 uM
[5] = 12 h, 10 µM, compound concentration 10 uM
[6] = 24 h, 1 µM, compound concentration 1 uM

SMILES: CN(C)CCCNc1ccnc(Nc2cccc(Cl)c2)n1
- Population Apoptotic (%) (U2OS; [1]): 38% and 33%
- Population Fragmented Nuclei (%) (U2OS; [1]): 14% and 22%
- Population Healthy Nuclei (%) (U2OS; [1]): 67% and 54%
- Population Hoechst High Intensity Objects (%) (U2OS; [1]): 0%
- Population Membrane Permeable-Phenotype (%) (U2OS; [1]): 2% and 6%
- Population Mitochondria Different-Phenotype (%) (U2OS; [1]): 6% and 3%
- Population Mitotic Cells (%) (U2OS; [1]): 61% and 66%
- Population Normal (%) (U2OS; [1]): 100%
- Population Pyknosed Nuclei (%) (U2OS; [1]): 18% and 22%
- Population Tubulin-Different-Phenotype (%) (U2OS; [1]): 64% and 48%
- Population Apoptotic (%) (U2OS; [2]): 70% and 78%
- Population Fragmented Nuclei (%) (U2OS; [2]): 5% and 3%
- Population Healthy Nuclei (%) (U2OS; [2]): 81% and 89%
- Population Hoechst High Intensity Objects (%) (U2OS; [2]): 0%
- Population Membrane Permeable-Phenotype (%) (U2OS; [2]): 0% and 1%
- Population Mitochondria Different-Phenotype (%) (U2OS; [2]): 0%
- Population Mitotic Cells (%) (U2OS; [2]): 30% and 21%
- Population Normal (%) (U2OS; [2]): 100% and 99%
- Population Pyknosed Nuclei (%) (U2OS; [2]): 13% and 7%
- Population Tubulin-Different-Phenotype (%) (U2OS; [2]): 56% and 80%
- Population Apoptotic (%) (U2OS; [3]): 94% and 73%
- Population Fragmented Nuclei (%) (U2OS; [3]): 15% and 14%
- Population Healthy Nuclei (%) (U2OS; [3]): 47% and 50%
- Population Hoechst High Intensity Objects (%) (U2OS; [3]): 3% and 1%
- Population Membrane Permeable-Phenotype (%) (U2OS; [3]): 12% and 5%
- Population Mitochondria Different-Phenotype (%) (U2OS; [3]): 4% and 5%
- Population Normal (%) (U2OS; [3]): 96% and 98%
- Population Pyknosed Nuclei (%) (U2OS; [3]): 37% and 34%
- Population Tubulin-Different-Phenotype (%) (U2OS; [3]): 62% and 67%
- Population Apoptotic (%) (Fibroblast; [4]): 13% and 30%
- Population Fragmented Nuclei (%) (Fibroblast; [4]): 9% and 15%
- Population Healthy Nuclei (%) (Fibroblast; [4]): 76% and 67%
- Population Hoechst High Intensity Objects (%) (Fibroblast; [4]): 0%
- Population Membrane Permeable-Phenotype (%) (Fibroblast; [4]): 4%
- Population Mitochondria Different-Phenotype (%) (Fibroblast; [4]): 1%
- Population Mitotic Cells (%) (Fibroblast; [4]): 86% and 70%
- Population Normal (%) (Fibroblast; [4]): 99% and 100%
- Population Pyknosed Nuclei (%) (Fibroblast; [4]): 14% and 16%
- Population Tubulin-Different-Phenotype (%) (Fibroblast; [4]): 14% and 10%
- Total Cell Count (Fibroblast; [4]): 249 and 301
- Population Apoptotic (%) (Fibroblast; [5]): 36% and 44%
- Population Fragmented Nuclei (%) (Fibroblast; [5]): 23% and 18%
- Population Healthy Nuclei (%) (Fibroblast; [5]): 65% and 70%
- Population Hoechst High Intensity Objects (%) (Fibroblast; [5]): 0%
- Population Membrane Permeable-Phenotype (%) (Fibroblast; [5]): 6% and 3%
- Population Mitochondria Different-Phenotype (%) (Fibroblast; [5]): 2% and 1%
- Population Mitotic Cells (%) (Fibroblast; [5]): 63% and 55%
- Population Normal (%) (Fibroblast; [5]): 99%
- Population Pyknosed Nuclei (%) (Fibroblast; [5]): 10% and 11%
- Population Tubulin-Different-Phenotype (%) (Fibroblast; [5]): 32% and 19%
- Total Cell Count (Fibroblast; [5]): 277 and 316
- Population Apoptotic (%) (Fibroblast; [6]): 35% and 40%
- Population Fragmented Nuclei (%) (Fibroblast; [6]): 13% and 19%
- Population Healthy Nuclei (%) (Fibroblast; [6]): 73% and 66%
- Population Hoechst High Intensity Objects (%) (Fibroblast; [6]): 0%
- Population Membrane Permeable-Phenotype (%) (Fibroblast; [6]): 4%
- Population Mitochondria Different-Phenotype (%) (Fibroblast; [6]): 0% and 2%
- Population Mitotic Cells (%) (Fibroblast; [6]): 64% and 59%
- Population Normal (%) (Fibroblast; [6]): 100% and 99%
- Population Pyknosed Nuclei (%) (Fibroblast; [6]): 13% and 14%
- Population Tubulin-Different-Phenotype (%) (Fibroblast; [6]): 14% and 13%
- Total Cell Count (Fibroblast; [6]): 284 and 321
- Population Apoptotic (%) (Fibroblast; [1]): 30% and 31%
- Population Fragmented Nuclei (%) (Fibroblast; [1]): 18% and 13%
- Population Healthy Nuclei (%) (Fibroblast; [1]): 61% and 66%
- Population Hoechst High Intensity Objects (%) (Fibroblast; [1]): 1% and 2%
- Population Membrane Permeable-Phenotype (%) (Fibroblast; [1]): 4% and 3%
- Population Mitochondria Different-Phenotype (%) (Fibroblast; [1]): 3% and 0%
- Population Mitotic Cells (%) (Fibroblast; [1]): 69% and 68%
- Population Normal (%) (Fibroblast; [1]): 98% and 97%
- Population Pyknosed Nuclei (%) (Fibroblast; [1]): 20% and 19%
- Population Tubulin-Different-Phenotype (%) (Fibroblast; [1]): 32% and 17%
- Total Cell Count (Fibroblast; [1]): 319 and 392
- Population Apoptotic (%) (Fibroblast; [2]): 56% and 66%
- Population Fragmented Nuclei (%) (Fibroblast; [2]): 18% and 25%
- Population Healthy Nuclei (%) (Fibroblast; [2]): 70% and 65%
- Population Hoechst High Intensity Objects (%) (Fibroblast; [2]): 0%
- Population Membrane Permeable-Phenotype (%) (Fibroblast; [2]): 3% and 1%
- Population Mitochondria Different-Phenotype (%) (Fibroblast; [2]): 0%
- Population Mitotic Cells (%) (Fibroblast; [2]): 43% and 33%
- Population Normal (%) (Fibroblast; [2]): 99%
- Population Pyknosed Nuclei (%) (Fibroblast; [2]): 10% and 9%
- Population Tubulin-Different-Phenotype (%) (Fibroblast; [2]): 12% and 5%
- Total Cell Count (Fibroblast; [2]): 314 and 360
- Population Apoptotic (%) (Fibroblast; [3]): 22% and 29%
- Population Fragmented Nuclei (%) (Fibroblast; [3]): 17% and 16%
- Population Healthy Nuclei (%) (Fibroblast; [3]): 66% and 70%
- Population Hoechst High Intensity Objects (%) (Fibroblast; [3]): 6%
- Population Membrane Permeable-Phenotype (%) (Fibroblast; [3]): 3% and 2%
- Population Mitochondria Different-Phenotype (%) (Fibroblast; [3]): 2% and 0%
- Population Mitotic Cells (%) (Fibroblast; [3]): 77% and 70%
- Population Normal (%) (Fibroblast; [3]): 93%
- Population Pyknosed Nuclei (%) (Fibroblast; [3]): 16% and 13%
- Population Tubulin-Different-Phenotype (%) (Fibroblast; [3]): 33% and 16%
- Total Cell Count (Fibroblast; [3]): 391 and 463
